Here are results for 14 compounds from ChEMBL document CHEMBL4431342, “Coumarin derivatives as potential inhibitors of acetylcholinesterase: Synthesis, molecular docking and biological studies” (Bioorg Med Chem, 2016).

Molecules are shown by their SMILES. Calls of active or inactive are those of the source. No cut-off for these calls is given here.

Assay [1] has as its system Mus musculus. In words: Antiamnesic activity in Albino LACA mouse assessed as decrease in scopolamine-induced increase in escape latency time administered intraperitoneally 5 mins post scopolamine challenge for 35 mins by Morris water maze test. Format: functional, organism-based. The gist of the method: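 Mice of either sex, 25-35 g, housed in groups of five. […] Water maze: water 30 cm deep at 28 ± 2 °C, 5 days, 90 s maximum per trial, then a 90 s probe trial. Read-out is escape latency; n = 5, mean ± SEM.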

Assay [2] concerns the target T1, Acetylcholinesterase (Mus musculus, UniProt P21836).
T1 sequence (P21836 whole entry): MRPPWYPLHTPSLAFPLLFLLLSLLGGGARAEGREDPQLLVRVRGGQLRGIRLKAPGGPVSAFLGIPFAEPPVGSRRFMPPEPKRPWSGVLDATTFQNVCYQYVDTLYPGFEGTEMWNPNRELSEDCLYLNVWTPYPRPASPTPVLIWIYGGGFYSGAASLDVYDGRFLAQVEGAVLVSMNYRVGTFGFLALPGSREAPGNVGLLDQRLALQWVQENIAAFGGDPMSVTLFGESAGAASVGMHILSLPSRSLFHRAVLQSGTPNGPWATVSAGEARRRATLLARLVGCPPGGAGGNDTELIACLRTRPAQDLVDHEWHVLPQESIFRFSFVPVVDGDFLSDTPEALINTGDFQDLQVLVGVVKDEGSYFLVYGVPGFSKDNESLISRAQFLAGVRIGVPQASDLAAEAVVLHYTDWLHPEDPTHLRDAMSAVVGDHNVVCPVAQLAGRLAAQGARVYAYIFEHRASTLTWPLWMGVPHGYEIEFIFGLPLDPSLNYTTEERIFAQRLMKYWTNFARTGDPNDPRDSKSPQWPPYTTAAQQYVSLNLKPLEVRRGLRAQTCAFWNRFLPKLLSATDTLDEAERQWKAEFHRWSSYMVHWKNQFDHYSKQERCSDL
In words: biochemical. Format: tissue-based, LACA, Brain.

Assay [3] deals with Mus musculus. Briefly: Antiamnesic activity in Albino LACA mouse assessed as scopolamine-induced increase in escape latency time administered intraperitoneally 5 mins post scopolamine challenge for 35 mins by Morris water maze test (reference value: 49.35 +/- 2.21 secs). The assay is classed as functional. The gist of the method: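 LACA albino mice, 25-35 g, either sex, housed five per group. Scopolamine 0.5 mg/kg i.p. or saline given 35 min before training, then vehicle (0.25% CMC suspension) or compound 1 mg/kg i.p. 5 min later. Water maze at 30 cm depth, 28 ± 2 °C, training over 5 days, 90 s maximum per trial, probe trial 90 s. Escape latency recorded, mean of 5 mice.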

With `O=c1cc(OCCCN2CCN(c3ncccn3)CC2)c2ccccc2o1`, in assay [1], the result was Active. Moreover, the IC50 (as a rule, the point on the concentration scale where inhibition reaches its midpoint) in assay [2] came out at 21.6 µM. Further, the Time in assay [3] was determined as 13.98 s.

Consider `O=c1cc(OCCCN2CCN(c3ccccn3)CC2)c2ccccc2o1`, for which the outcome in assay [1] was Active. Moreover, in assay [2], the IC50 worked out at 16.1 µM.

Take `O=c1cc(OCCCN2CCN(c3ccc(F)cc3)CC2)c2ccccc2o1`: in assay [1], the result was Active. Further, the IC50 in assay [2] is 9.5 µM.

Consider `O=c1cc(OCCCCN2CCN(c3ccccc3)CC2)c2ccccc2o1`, for which, in assay [1], the outcome was Active. In assay [2], the IC50 was determined as 14.9 µM.

Take `O=c1cc(OCCCN2CCC(Cc3ccccc3)CC2)c2ccccc2o1`: in assay [1], the outcome was Active. Half-maximal inhibition in assay [2] (IC50) required 11.4 µM.

Turning to `O=c1cc(OCCCNCCc2ccccc2)c2ccccc2o1`, the result in assay [1] was Active. Moreover, the IC50 in assay [2] turned out to be 66.9 µM.

As to `O=c1cc(OCCCCN2CCN(c3ccccn3)CC2)c2ccccc2o1`, in assay [1], the result was Active. The compound further returned an IC50 in assay [2] of 37.5 µM.

Take `O=c1cc(OCCCCN2CCN(c3ccccc3F)CC2)c2ccccc2o1`: in assay [1], the result was Active. The same compound yielded an IC50 in assay [2] of 29.7 µM.

Consider `O=C(NCCc1ccccc1)Oc1cc(=O)oc2ccccc12`, for which the outcome in assay [1] was Active. In assay [2], this compound gave an IC50 of 83.4 µM.

For the compound `O=c1cc(OCCCCN2CCN(c3ncccn3)CC2)c2ccccc2o1`, the outcome in assay [1] was Active. The same compound came in with an IC50 in assay [2] of 34.8 µM.

On to `COc1ccc(CCNCCCOc2cc(=O)oc3ccccc23)cc1OC`, for which the outcome in assay [1] was Active. In assay [2], this compound showed an IC50 of 47.1 µM.

For the compound `O=C(Oc1cc(=O)oc2ccccc12)N1CCN(c2ccccc2)CC1`, the outcome in assay [1] was Active. In addition, the IC50 in assay [2] was 74.8 µM.

Consider `O=c1cc(OCCCN2CCN(c3ccccc3F)CC2)c2ccccc2o1`, for which the outcome in assay [1] was Active. For the same compound, the IC50 in assay [2] came out at 5.2 µM. For the same compound, in assay [3], the Time is reported as 11.8 s.

Take `O=c1cc(OCCCN2CCN(c3ccccc3)CC2)c2ccccc2o1`: the result in assay [1] was Active. The compound also came in with an IC50 in assay [2] of 2.42 µM. Besides, the Time in assay [3] was determined as 8.05 s.
